Assay results from ChEMBL document CHEMBL1909500, “Synthesis and in vitro anticancer activity of 6,7-methylenedioxy (or 5-hydroxy-6-methoxy)-2-(substituted selenophenyl)quinolin-4-one analogs” (Eur J Med Chem, 2011).
The source made the active and inactive calls. No cut-off for these calls is given here.

Key:
HL-60 [1] = assay: Induction of cell cycle arrest at G2/M phase in human HL60 cells assessed as increase in cyclin B1 expression at 0.1 to 1.0 uM after 24 hrs by Western blot analysis; type: functional, cell-based
Outline: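 HL-60 cells at 2 × 10⁵/mL were exposed to the indicated concentrations for 24 h, washed in PBS and lysed for total protein. Immunoblots used HRP-linked secondary antibodies with ECL detection. Cyclin B1, CDK1, caspase-3 (17 kDa active form) and PARP (85 kDa fragment) were quantified and normalised to β-actin.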

OVCAR-4 = assay: Anticancer activity against human OVCAR4 cells after 48 hrs by MTT assay; type: functional; conditions: OVCAR-4, 48 h
HL-60(TB) = assay: Anticancer activity against human HL-60(TB) cells after 48 hrs by MTT assay; type: functional; conditions: HL-60, 48 h
SW-620 = assay: Anticancer activity against human SW620 cells after 48 hrs by MTT assay; type: functional; conditions: SW-620, 48 h
SK-MEL-5 = assay: Anticancer activity against human SK-MEL-5 cells after 48 hrs by MTT assay; type: functional; conditions: SK-MEL-5, 48 h
SK-OV-3 = assay: Anticancer activity against human SKOV3 cells after 48 hrs by MTT assay; type: functional; conditions: SK-OV-3, 48 h
MDA-MB-231 = assay: Anticancer activity against human MDA-MB-231 cells after 48 hrs by MTT assay; type: functional; conditions: MDA-MB-231, 48 h
IGROV-1 = assay: Anticancer activity against human IGROV1 cells after 48 hrs by MTT assay; type: functional; conditions: IGROV-1, 48 h
DU-145 = assay: Anticancer activity against human DU145 cells after 48 hrs by MTT assay; type: functional; conditions: DU-145, 48 h
SF-539 = assay: Anticancer activity against human SF539 cells after 48 hrs by MTT assay; type: functional; conditions: SF-539, 48 h
HL-60 [2] = assay: Cell cycle arrest in human HL60 assessed as cell accumulation in S phase at 1 uM after 24 hrs pretreated with pan-caspase inhibitor z-VAD-fmk for 3 hrs by propidium iodide staining-based flow cytometric analysis; type: functional; set-up: scale not given: the % may be the effect or the level left
Outline: (§1)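 HL-60 cells were preincubated for 3 h with or without the pan-caspase inhibitor z-VAD-fmk, then co-exposed to compound at 1 μM for 24 h. Cells were washed in PBS and fixed overnight in ice-cold 70% ethanol at −20 °C. They were stained for 30 min in the dark with propidium iodide 4 μg/mL, 0.1 mg/ml RNase and 1% Triton X-100. DNA content was read on a FACScan flow cytometer.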

M14 = assay: Anticancer activity against human M14 cells after 48 hrs by MTT assay; type: functional; conditions: M14, 48 h
HL-60 [3] = assay: Cell cycle arrest in human HL60 assessed as cell accumulation in G0/G1 phase at 1 uM after 24 hrs pretreated with pan-caspase inhibitor z-VAD-fmk for 3 hrs by propidium iodide staining-based flow cytometric analysis; type: functional; set-up: scale not given: the % may be the effect or the level left; outline: as §1
[4] = read-out: pLC50 (the source's name) (converted)

Structure (SMILES): Cc1ccc(-c2cc(=O)c3cc4c(cc3[nH]2)OCO4)[se]1
- Activity (HL-60 [1]): Active
- GI50 (OVCAR-4): 575 nM
- CC50 (OVCAR-4; [4]): > 100000 nM
- TGI (OVCAR-4; read-out: pTGI): > 100000 nM
- GI50 (HL-60(TB)): 204 nM
- CC50 (HL-60(TB); [4]): 933 nM
- TGI (HL-60(TB); read-out: pTGI (converted)): 437 nM
- GI50 (SW-620): 407 nM
- CC50 (SW-620; [4]): > 100000 nM
- TGI (SW-620; read-out: pTGI): > 100000 nM
- GI50 (SK-MEL-5): 309 nM
- GI50 (SK-OV-3): 347 nM
- CC50 (SK-OV-3; [4]): > 100000 nM
- TGI (SK-OV-3; read-out: pTGI): > 100000 nM
- GI50 (MDA-MB-231): 501 nM
- CC50 (MDA-MB-231; [4]): > 100000 nM
- TGI (MDA-MB-231; read-out: pTGI): > 100000 nM
- GI50 (IGROV-1): 145 nM
- CC50 (IGROV-1; [4]): > 100000 nM
- TGI (IGROV-1; read-out: pTGI (converted)): 457 nM
- GI50 (DU-145): 302 nM
- CC50 (DU-145; [4]): > 100000 nM
- TGI (DU-145; read-out: pTGI): > 100000 nM
- GI50 (SF-539): 245 nM
- CC50 (SF-539; [4]): > 100000 nM
- TGI (SF-539; read-out: pTGI (converted)): 708 nM
- Activity (HL-60 [2]): 36.2%
- GI50 (M14): 229 nM
- CC50 (M14; [4]): > 100000 nM
- TGI (M14; read-out: pTGI): > 100000 nM
- Activity (HL-60 [3]): 8.3%
